The text below walks through data of paper PMC3409840 (ACS medicinal chemistry letters, 2012).

Data set [1] can be described thus: Solubility under the NF-κB reporter assay conditions. It counts as physicochemical. The following applies: 50 µM screen. On the technique in general: Reporter assays use an easily measured gene product as a stand-in for the process of interest.
The subject of data set [2] is DU-145. The experiment in a line: Cellular cytotoxicity by Alamar Blue staining, DU-145. It counts as cell-based, human. The settings on record: for IC50 against DU-145 relative to reported IC50 of cryptocaryone: fold higher than cryptocaryone. (Alamar Blue is a resazurin reagent that responds to reducing activity.)
Data set [3] concerns p65. The experiment in a line: Western blot of p65 in nuclear lysate of NF-κB-induced DU-145 cells. It counts as cell-based, human. An outline of the steps: (§1)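 Cells were dosed with test compound at 100 μM or 25 μM, or with DMSO vehicle, and the NF-κB pathway was then induced with TNF-α. Controls were noninduced and TNF-α-induced cells, both given vehicle.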
On the technique in general: A western blot detects proteins with antibodies after separation by electrophoresis.

The subject of data set [4] is p65. Kind of data set: Western blot of p65 in nuclear lysate of NF-κB-induced CCRF-CEM cells. It counts as cell-based, human. In short, it runs like this: as §1
Data set [5] deals with IL-8. Kind of data set: Secreted IL-8 protein by ELISA in TNF-α-induced DU-145 cells. It counts as cell-based, human. An outline of the steps: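 DU-145 cells dosed with DMSO vehicle or test compound (100 μM and 33 μM), followed by TNF-α induction of the NF-κB pathway. Non-induced and induced vehicle controls were included. Secreted IL-8 protein in the cell medium was quantified by ELISA.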

Data set [6] can be described thus: NMR-based thiol reactivity assay with cysteamine. The following applies: two molar equivalents of cysteamine, DMSO-d6/D2O PBS, 1H NMR.
The subject of data set [7] is NF-κB. Kind of data set: NF-κB luciferase reporter assay in A549 cells induced with TNF-α. It counts as cell-based, human. In short, it runs like this: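 A549 lung cancer cells carrying a stably transfected luciferase reporter behind six consensus NF-κB binding-site repeats. Cells induced with TNF-α and treated with test compound at 100, 50 and 10 μM (preliminary screen at 50 μM). Non-induced and TNF-α-induced wells serve as controls. Read-out is luciferase signal. Cell viability was checked in parallel under identical conditions.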

Data set [8] has as its system IL-8 mRNA. The experiment in a line: Semi-quantitative RT-PCR of IL-8 mRNA in TNF-α-induced DU-145 cells. It counts as cell-based, human. The settings on record: 33 µM, lowest concentration tested. In short, it runs like this:
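DU-145 cells given DMSO vehicle or test compound (100 μM and 33 μM), then induced with TNF-α, alongside non-induced and induced controls. IL-8 mRNA was assessed by semiquantitative (traditional) RT-PCR, with GAPDH mRNA amplified as the reference transcript.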

Data set [9] has as its system CCRF-CEM. The experiment in a line: Cellular cytotoxicity by Alamar Blue staining, CCRF-CEM. The settings on record: 48-hr cytotoxicity assay, mean ± SD. It counts as cell-based, human.
The test system of data set [10] is Vero. Kind of data set: Cellular cytotoxicity by Alamar Blue staining, Vero. It counts as cell-based, African green monkey. The following applies: mean ± SD.
The test system of data set [11] is RWPE-1. Kind of data set: Cellular cytotoxicity by Alamar Blue staining, RWPE-1. It counts as cell-based, human. The following applies: mean ± SD.
For data set [12], the system named is IκBα. The following applies: 16 µM; cited from earlier work.

For `CO[C@@]12C=C(Br)C(=O)C[C@@H]1/C(=C(/OC(C)=O)c1ccccc1)CC2` (racemic) [Compound 4], the “solubility under the assay conditions” value in data set [1] is “poorly soluble under the assay conditions”.

For the molecule `CC(=O)O/C(=C1\CO[C@]2(C)C=CC(=O)C[C@H]12)c1ccccc1` (racemic) [Compound 10], the “IC50 against DU-145 relative to reported IC50 of cryptocaryone” value in data set [2] is “approximately 15 fold”. Also, the “inhibition of nuclear translocation of p65” value is recorded as “Partial inhibition of p65 nuclear translocation” in data set [3] (25 µM), “completely inhibited nuclear translocation of p65” in data set [3] (100 µM), “Partial inhibition of p65 nuclear translocation” in data set [4] (25 µM) and “completely inhibited nuclear translocation of p65” in [4] (100 µM). Also, the “secreted IL-8 levels” value in [5] (33 µM) is listed as 3,480 pg/mL. The “time to disappearance of vinyl proton doublets after cysteamine addition” value in data set [6] is at most 5 min.

Consider `CC(=O)O/C(C)=C1\CO[C@]2(c3ccccc3)C=CC(=O)C[C@H]12` (racemic) [Compound 11], for which, in data set [7] (50 µM), the “enhancement in potency compared with racemic 11” value worked out at 2 fold. For the same molecule, the “IC50 against DU-145 relative to reported IC50 of cryptocaryone” value in data set [2] is reported as “approximately 15 fold”. Also, the “inhibition of nuclear translocation of p65” value is given as “Partial inhibition of p65 nuclear translocation” in [3] (25 µM), “completely inhibited nuclear translocation of p65” in data set [3] (100 µM), “Partial inhibition of p65 nuclear translocation” in data set [4] (25 µM) and “completely inhibited nuclear translocation of p65” in [4] (100 µM). Also, in [5] (33 µM), the “secreted IL-8 levels” value was 2,970 pg/mL. Moreover, in [5] (highest concentration tested (100 µM)), the “effect on IL-8 protein levels (in words)” value is listed as “depleted IL-8 protein levels to nearly undetectable levels”. Further, the “IL-8 mRNA production (in words)” value in [8] was “visibly lower levels than that of 10”.

As to `CC(=O)O/C(=C1\CO[C@]2(C)CCC(=O)C[C@H]12)c1ccccc1` (racemic) [Compound 12], in [7] (100 µM), the “decrease in potency compared to 11” value was ~ 4 fold. The “reduction of NF-κB activity” value in data set [7] (100 µM, highest concentration tested) was 24%. For the same molecule, the “IC50 CCRF-CEM” value in [9] was “no appreciable toxicity”. The “IC50 DU-145” value in data set [2] (48-hr cytotoxicity assay, Alamar Blue, mean ± SD) was “no appreciable toxicity”. Moreover, the “IC50 Vero” value in data set [10] is reported as “no appreciable toxicity”. Moreover, the “IC50 RWPE-1” value in data set [11] is given as “no appreciable toxicity”. Besides, the “secreted IL-8 levels” value in [5] (100 µM) is 4,900 pg/mL.

Take `O=C1C[C@@H]2/C(=C(O)\C=C\c3ccccc3)C(=O)C=C[C@@H]2O1` [cryptocaryone]: in [12], the “inhibition of IκBα degradation (in words)” value is “inhibit the degradation of IκBα”.
